In general, IC50 refers to the concentration that gives 50% inhibition.

The first experiment has as its system Plasmodium berghei. Nature of the experiment: Antimalarial activity against Plasmodium berghei infected in Swiss Webster mouse assessed as mouse survival rate at 0.4 mg/kg administered once daily via oral gavage for 4 consecutive days beginning 1 hr after infection measured on day 4 post infection relative to control. In kind it is functional.
Conditions: not given
In outline:
(§1)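 Mice given an intraperitoneal injection of P. berghei-infected erythrocytes taken from a previously infected animal. Oral dosing once daily for 4 consecutive days, starting 1 h after infection. Vehicle: polyethylene glycol 300/propylene glycol/water (weight ratio 55/25/20). Percent survival recorded daily from day 4 to day 20. Chloroquine 30 mg/kg and vehicle-only groups served as controls.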
With `Cc1c(Oc2cnc(C(=O)N[C@@H](CO)CC(F)(F)F)cn2)ccc2c1B(O)OC2`, the survival at 0.4 mg/kg stood at 100%.

The subject of another experiment is Plasmodium berghei. Nature of the experiment: Antimalarial activity against Plasmodium berghei infected in Swiss Webster mouse assessed as mouse survival rate at 100 mg/kg administered once daily via oral gavage for 4 consecutive days beginning 1 hr after infection measured on day 6 post infection relative to control. In kind it is functional.
Conditions: not given
In outline: as §1
On to `Cc1c(Oc2cnc(C(=O)N[C@@H](CO)CC(F)(F)F)cn2)ccc2c1B(O)OC2`, for which the survival at 100 mg/kg was determined as 100%.

A further experiment deals with Plasmodium berghei. The experiment is described as follows: Antimalarial activity against Plasmodium berghei infected in Swiss Webster mouse assessed as mouse survival rate administered once daily via oral gavage for 4 consecutive days beginning 1 hr after infection measured on day 4 post infection. In kind it is functional.
Conditions: not given
An outline of the steps: as §1
For `Cc1c(Oc2cnc(C(=O)N[C@@H](CO)CC(F)(F)F)cn2)ccc2c1B(O)OC2`, the ED90 was determined as 7.3 mg/kg.

For a further experiment, the system named is Plasmodium berghei. Nature of the experiment: Antimalarial activity against Plasmodium berghei infected in Swiss Webster mouse assessed as mouse survival rate at 11 mg/kg administered once daily via oral gavage for 4 consecutive days beginning 1 hr after infection measured on day 4 post infection relative to control. The format is functional.
Conditions: not given
In outline: (§2)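 P. berghei-infected erythrocytes taken from a previously infected mouse were injected intraperitoneally. Oral dosing, once daily for 4 consecutive days, began 1 h after infection, in polyethylene glycol 300/propylene glycol/water (55/25/20 by weight). Chloroquine at 30 mg/kg was the positive control, with a vehicle-only group. Percent survival was recorded daily from day 4 to day 20.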
On to `Cc1c(Oc2cnc(C(=O)N[C@@H](CO)CC(F)(F)F)cn2)ccc2c1B(O)OC2`, for which the survival at 11 mg/kg amounted to 100%.

A further experiment deals with Plasmodium berghei. The experiment is described as follows: Antimalarial activity against Plasmodium berghei infected in Swiss Webster mouse assessed as mouse survival rate at 0.4 mg/kg administered once daily via oral gavage for 4 consecutive days beginning 1 hr after infection measured on day 7 post infection relative to control. In kind it is functional.
Conditions: not given
An outline of the steps: as §1
For the compound `Cc1c(Oc2cnc(C(=O)N[C@@H](CO)CC(F)(F)F)cn2)ccc2c1B(O)OC2`, the survival at 0.4 mg/kg turned out to be 0%.

Another experiment concerns Plasmodium berghei. Nature of the experiment: Antimalarial activity against Plasmodium berghei infected in Swiss Webster mouse assessed as mouse survival rate at 0.4 mg/kg administered once daily via oral gavage for 4 consecutive days beginning 1 hr after infection measured on day 6 post infection relative to control. In kind it is functional.
Conditions: not given
An outline of the steps:
as §1
Consider `Cc1c(Oc2cnc(C(=O)N[C@@H](CO)CC(F)(F)F)cn2)ccc2c1B(O)OC2`, for which the survival at 0.4 mg/kg was found to be 100%.

For the next experiment, the system named is Plasmodium berghei. Nature of the experiment: Antimalarial activity against Plasmodium berghei infected in Swiss Webster mouse assessed as mouse survival rate at 11 mg/kg administered once daily via oral gavage for 4 consecutive days beginning 1 hr after infection measured on day 5 post infection relative to control.
Conditions: not given
The format is functional. An outline of the steps: as §2
Take `Cc1c(Oc2cnc(C(=O)N[C@@H](CO)CC(F)(F)F)cn2)ccc2c1B(O)OC2`: the survival at 11 mg/kg worked out at 100%.

Another experiment has as its system Plasmodium berghei. The experiment is described as follows: Antimalarial activity against Plasmodium berghei infected in Swiss Webster mouse assessed as mouse survival rate at 100 mg/kg administered once daily via oral gavage for 4 consecutive days beginning 1 hr after infection measured on day 8 post infection relative to control. The format is functional.
Conditions: not given
In outline: as §1
Take `Cc1c(Oc2cnc(C(=O)N[C@@H](CO)CC(F)(F)F)cn2)ccc2c1B(O)OC2`: the survival at 100 mg/kg stood at 100%.

For the next experiment, the system named is Plasmodium falciparum. The experiment is described as follows: Antimalarial activity against chloroquine-sensitive Plasmodium falciparum 3D7 infected in human erythrocytes assessed as reduction in [3H]-hypoxanthine incorporation preincubated for 24 hrs followed by [3H]-hypoxanthine addition measured after 24 hrs by scintillation counting method. In kind it is functional, cell-based.
Conditions: not given
In outline:
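P. falciparum 3D7 cultures were exposed to the compound for 48 h, with atovaquone as the reference control. IC50 was taken from three replicates.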
In the case of `Cc1c(Oc2cnc(C(=O)N[C@@H](CO)CC(F)(F)F)cn2)ccc2c1B(O)OC2`, the IC50 came out at 149 nM.

The subject of another experiment is Plasmodium berghei. Nature of the experiment: Antimalarial activity against Plasmodium berghei infected in Swiss Webster mouse assessed as mouse survival rate at 1.2 mg/kg administered once daily via oral gavage for 4 consecutive days beginning 1 hr after infection measured on day 4 post infection relative to control. In kind it is functional.
Conditions: not given
An outline of the steps: as §1
Take `Cc1c(Oc2cnc(C(=O)N[C@@H](CO)CC(F)(F)F)cn2)ccc2c1B(O)OC2`: the survival at 1.2 mg/kg came out at 100%.

A further experiment concerns Plasmodium berghei. The experiment is described as follows: Antimalarial activity against Plasmodium berghei infected in Swiss Webster mouse assessed as mouse survival rate at 3.7 mg/kg administered once daily via oral gavage for 4 consecutive days beginning 1 hr after infection measured on day 7 post infection relative to control. The format is functional.
Conditions: not given
In outline:
as §2
For `Cc1c(Oc2cnc(C(=O)N[C@@H](CO)CC(F)(F)F)cn2)ccc2c1B(O)OC2`, the survival at 3.7 mg/kg was determined as 0%.

The next experiment deals with Plasmodium berghei. The experiment is described as follows: Antimalarial activity against Plasmodium berghei infected in Swiss Webster mouse assessed as mouse survival rate at 33 mg/kg administered once daily via oral gavage for 4 consecutive days beginning 1 hr after infection measured on day 8 post infection relative to control. The format is functional.
Conditions: not given
In outline: as §2
For `Cc1c(Oc2cnc(C(=O)N[C@@H](CO)CC(F)(F)F)cn2)ccc2c1B(O)OC2`, the survival at 33 mg/kg came to 100%.

In a further experiment the test system is Plasmodium berghei. The experiment is described as follows: Antimalarial activity against Plasmodium berghei infected in Swiss Webster mouse assessed as mouse survival rate at 100 mg/kg administered once daily via oral gavage for 4 consecutive days beginning 1 hr after infection measured on day 10 post infection relative to control. The format is functional.
Conditions: not given
An outline of the steps: as §1
Regarding `Cc1c(Oc2cnc(C(=O)N[C@@H](CO)CC(F)(F)F)cn2)ccc2c1B(O)OC2`, the survival at 100 mg/kg came out at 100%.

Another experiment deals with Plasmodium berghei. The experiment is described as follows: Antimalarial activity against Plasmodium berghei infected in Swiss Webster mouse assessed as mouse survival rate at 33 mg/kg administered once daily via oral gavage for 4 consecutive days beginning 1 hr after infection measured on day 11 post infection relative to control.
Conditions: not given
The format is functional. An outline of the steps: as §2
Take `Cc1c(Oc2cnc(C(=O)N[C@@H](CO)CC(F)(F)F)cn2)ccc2c1B(O)OC2`: the survival at 33 mg/kg was determined as 0%.

Another experiment relates to Plasmodium berghei. The experiment is described as follows: Antimalarial activity against Plasmodium berghei infected in Swiss Webster mouse assessed as mouse survival rate at 1.2 mg/kg administered once daily via oral gavage for 4 consecutive days beginning 1 hr after infection measured on day 6 post infection relative to control. In kind it is functional.
Conditions: not given
In outline:
as §1
Turning to `Cc1c(Oc2cnc(C(=O)N[C@@H](CO)CC(F)(F)F)cn2)ccc2c1B(O)OC2`, the survival at 1.2 mg/kg turned out to be 100%.

For a further experiment, the system named is Plasmodium berghei. Nature of the experiment: Antimalarial activity against Plasmodium berghei infected in Swiss Webster mouse assessed as mouse survival rate at 0.4 mg/kg administered once daily via oral gavage for 4 consecutive days beginning 1 hr after infection measured on day 5 post infection relative to control. The format is functional.
Conditions: not given
An outline of the steps:
as §1
Turning to `Cc1c(Oc2cnc(C(=O)N[C@@H](CO)CC(F)(F)F)cn2)ccc2c1B(O)OC2`, the survival at 0.4 mg/kg worked out at 100%.

For the next experiment, the system named is Plasmodium berghei. The experiment is described as follows: Antimalarial activity against Plasmodium berghei infected in Swiss Webster mouse assessed as mouse survival rate at 11 mg/kg administered once daily via oral gavage for 4 consecutive days beginning 1 hr after infection measured on day 7 post infection relative to control.
Conditions: not given
In kind it is functional. An outline of the steps:
as §2
Consider `Cc1c(Oc2cnc(C(=O)N[C@@H](CO)CC(F)(F)F)cn2)ccc2c1B(O)OC2`, for which the survival at 11 mg/kg is 0%.

The next experiment deals with Plasmodium falciparum. The experiment is described as follows: Antimalarial activity against chloroquine-resistant Plasmodium falciparum W2 infected in human erythrocytes after 48 hrs by YOYO-1 dye based flow cytometric analysis. In kind it is functional, cell-based. The following applies: W2, 48 h. In outline:
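P. falciparum W2 cultures were exposed to the compound for 48 h, with artemisinin and chloroquine as reference controls. IC50 was taken from two independent replicates.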
(Flow cytometry measures light scatter and fluorescence of single cells or particles in a stream.)
In turn, `Cc1c(Oc2cnc(C(=O)N[C@@H](CO)CC(F)(F)F)cn2)ccc2c1B(O)OC2` yielded an IC50 of 82.2 nM.

In the next experiment the test system is Plasmodium berghei. Nature of the experiment: Antimalarial activity against Plasmodium berghei infected in Swiss Webster mouse assessed as mouse survival rate at 33 mg/kg administered once daily via oral gavage for 4 consecutive days beginning 1 hr after infection measured on day 4 post infection relative to control. The format is functional.
Conditions: not given
An outline of the steps: as §2
For the compound `Cc1c(Oc2cnc(C(=O)N[C@@H](CO)CC(F)(F)F)cn2)ccc2c1B(O)OC2`, the survival at 33 mg/kg came to 100%.

The test system of the next experiment is Plasmodium berghei. The experiment is described as follows: Antimalarial activity against Plasmodium berghei infected in Swiss Webster mouse assessed as mouse survival rate at 3.7 mg/kg administered once daily via oral gavage for 4 consecutive days beginning 1 hr after infection measured on day 6 post infection relative to control. In kind it is functional.
Conditions: not given
In outline:
as §2
In the case of `Cc1c(Oc2cnc(C(=O)N[C@@H](CO)CC(F)(F)F)cn2)ccc2c1B(O)OC2`, the survival at 3.7 mg/kg came out at 100%.

A further experiment relates to Plasmodium berghei. The experiment is described as follows: Antimalarial activity against Plasmodium berghei infected in Swiss Webster mouse assessed as mouse survival rate at 100 mg/kg administered once daily via oral gavage for 4 consecutive days beginning 1 hr after infection measured on day 9 post infection relative to control. In kind it is functional.
Conditions: not given
An outline of the steps:
as §1
Consider `Cc1c(Oc2cnc(C(=O)N[C@@H](CO)CC(F)(F)F)cn2)ccc2c1B(O)OC2`, for which the survival at 100 mg/kg worked out at 100%.

For the next experiment, the system named is Plasmodium berghei. The experiment is described as follows: Antimalarial activity against Plasmodium berghei infected in Swiss Webster mouse assessed as mouse survival rate at 100 mg/kg administered once daily via oral gavage for 4 consecutive days beginning 1 hr after infection measured on day 5 post infection relative to control. The format is functional.
Conditions: not given
In outline: as §1
With `Cc1c(Oc2cnc(C(=O)N[C@@H](CO)CC(F)(F)F)cn2)ccc2c1B(O)OC2`, the survival at 100 mg/kg came to 100%.

For another experiment, the system named is Plasmodium berghei. The experiment is described as follows: Antimalarial activity against Plasmodium berghei infected in Swiss Webster mouse assessed as mouse survival rate at 3.7 mg/kg administered once daily via oral gavage for 4 consecutive days beginning 1 hr after infection measured on day 5 post infection relative to control. The format is functional.
Conditions: not given
An outline of the steps: as §2
With `Cc1c(Oc2cnc(C(=O)N[C@@H](CO)CC(F)(F)F)cn2)ccc2c1B(O)OC2`, the survival at 3.7 mg/kg came to 100%.

(Values after ChEMBL document CHEMBL4038305, “Benzoxaborole Antimalarial Agents. Part 5. Lead Optimization of Novel Amide Pyrazinyloxy Benzoxaboroles and Identification of a Preclinical Candidate” (J Med Chem, 2017).)
